This is an account of results in ChEMBL document CHEMBL4219124, “Alleviating CYP and hERG liabilities by structure optimization of dihydrofuran-fused tricyclic benzo[d]imidazole series - Potent, selective and orally efficacious microsomal prostaglandin E synthase-1 (mPGES-1) inhibitors: Part-2” (Bioorg Med Chem Lett, 2018).

Series [1] in a line: Metabolic stability in rat liver microsomes assessed as parent compound remaining at 1 uM after 60 mins in presence of NADPH by LC-MS/MS analysis. It is filed as ADME, microsome. To be noted: read-out: Stability. The essentials: (§1)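 Compound incubated 60 min at 37 °C with human, rat or guinea pig liver microsomes; percent parent remaining, triplicates.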
Series [2] is described as follows: Metabolic stability in human liver microsomes assessed as parent compound remaining at 1 uM after 60 mins in presence of NADPH by LC-MS/MS analysis. The note with it: read-out: Stability. It is filed as ADME, microsome. The method, boiled down:
as §1

Series [3] concerns the target T1, Prostaglandin E synthase (Homo sapiens, UniProt O14684).
T1 sequence (O14684 whole entry): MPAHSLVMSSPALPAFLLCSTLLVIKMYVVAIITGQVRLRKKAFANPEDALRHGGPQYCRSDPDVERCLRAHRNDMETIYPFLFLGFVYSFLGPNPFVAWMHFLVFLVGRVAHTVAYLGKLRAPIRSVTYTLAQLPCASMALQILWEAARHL
The experiment in a line: Inhibition of recombinant human mPGES1 expressed in CHO cells assessed as reduction in PGE2 production using PGH2 as substrate incubated for 10 mins followed by substrate addition measured for 1 min. It is filed as cell-based.

Series [4] addresses T1, Prostaglandin E synthase. As to the kind of experiment: Inhibition of mPGES1 in human A549 cells assessed as reduction in IL-1beta-induced PGE2 production preincubated for 30 mins followed by incubation with IL-1beta for 16 to 20 hrs measured after 10 mins by HTRF assay. It is filed as cell-based.
Series [5] addresses T1, Prostaglandin E synthase. As to the kind of experiment: Inhibition of mPGES1 in human whole blood assessed as reduction in LPS-induced PGE2 production measured after 20 to 24 hrs.
The nature of series [6]: Metabolic stability in guinea pig liver microsomes assessed as parent compound remaining at 1 uM after 60 mins in presence of NADPH by LC-MS/MS analysis. The format is ADME, Cavia porcellus, microsome. To be noted: read-out: Stability. The essentials:
as §1

Another series addresses T2, CYP1A2 (Homo sapiens, UniProt P05177).
T2 sequence (P05177 whole entry): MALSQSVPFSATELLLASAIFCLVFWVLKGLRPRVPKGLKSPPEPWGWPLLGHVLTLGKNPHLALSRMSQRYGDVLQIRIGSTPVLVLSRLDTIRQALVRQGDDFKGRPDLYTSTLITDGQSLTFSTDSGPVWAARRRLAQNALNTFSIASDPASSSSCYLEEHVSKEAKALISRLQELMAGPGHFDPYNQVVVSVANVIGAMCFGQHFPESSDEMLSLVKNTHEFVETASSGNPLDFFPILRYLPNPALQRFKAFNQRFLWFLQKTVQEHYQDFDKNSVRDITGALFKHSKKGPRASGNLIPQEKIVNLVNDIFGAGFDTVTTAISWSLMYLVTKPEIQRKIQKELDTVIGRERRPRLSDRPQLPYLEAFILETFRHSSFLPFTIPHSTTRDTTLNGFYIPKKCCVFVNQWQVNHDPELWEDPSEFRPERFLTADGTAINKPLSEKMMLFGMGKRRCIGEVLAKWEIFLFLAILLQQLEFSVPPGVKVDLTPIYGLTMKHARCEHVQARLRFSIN
As to the kind of experiment: Inhibition of CYP1A2 in human liver microsomes at 10 uM after 20 mins in presence of NADPH by LC-MS/MS analysis. It is filed as ADME. The essentials: (§2)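 Percent inhibition of each CYP isoform by test compound at 10 µM, compared with a no-inhibitor control. Run in triplicate.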

The target of a further series is CYP2D6 (Homo sapiens, UniProt P10635). The experiment in a line: (§3) Inhibition of CYP2D6 in human liver microsomes at 10 uM after 20 mins in presence of NADPH by LC-MS/MS analysis. It is filed as ADME. To be noted: liver microsomes. The essentials: as §2
A further series has as its target CYP3A4 (Homo sapiens, UniProt P08684). The experiment in a line: Inhibition of CYP3A4 in human liver microsomes at 10 uM after 20 mins in presence of NADPH by LC-MS/MS analysis. The format is ADME. The method, boiled down: as §2
The target of another series is CYP2C9 (Homo sapiens, UniProt P11712). The experiment in a line: Inhibition of CYP2C9 in human liver microsomes at 10 uM after 20 mins in presence of NADPH by LC-MS/MS analysis. It is filed as ADME. The essentials:
as §2

The next series has as its target CYP2C19 (Homo sapiens, UniProt P33261). As to the kind of experiment: Inhibition of CYP2C19 in human liver microsomes at 10 uM after 40 mins in presence of NADPH by LC-MS/MS analysis. The format is ADME. The method, boiled down:
as §2

In another series the target is hERG (KCNH2) (Homo sapiens, UniProt Q12809). The experiment in a line: Inhibition of human ERG at 10 uM by patch clamp assay relative to control. The essentials:
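hERG current measured by patch clamp with test compound at 10 µM; result given as % inhibition.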

A short description of series [7]: Apparent passive permeability of the compound by PAMPA. It is filed as ADME. The method, boiled down: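 Passive permeability by PAMPA, using a 2% lecithin in dodecane membrane. Run in triplicate.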
For a further series, the target named is Cytochrome P450 2D6 (Homo sapiens, UniProt P10635). The description is as §3. It is filed as ADME. The note with it: microsomes, 20 min, 10 µM. The method, boiled down: as §2
The subject of another series is Cavia porcellus. As to the kind of experiment: Analgesic activity in Dunkin-Hartley guinea pig hyperalgesia pain model assessed as inhibition of LPS-induced hyperalgesia at 10 mg/kg, po administered 2 hrs prior to LPS challenge measured after 4.5 hrs relative to control. It is filed as functional. The essentials:
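Guinea pigs received compound orally, once daily, at 10, 30 or 100 mg/kg, 2 h before LPS was injected into the plantar surface of the right paw. Saline-injected animals served as the comparison for thermal hyperalgesia. Plasma and brain drug levels taken 7 h after dosing, mean of n = 6–9 per group, from a single experiment.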

A short description of series [8]: Protein binding in human plasma at 10 uM after 5 hrs by equilibrium dialysis based LC-MS/MS analysis. It is filed as ADME, cell-free. To be noted: read-out: PPB (converted). The essentials:
(§4)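 Equilibrium dialysis at 10 μM compound; result expressed as percent bound.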

Series [9] in a line: Protein binding in guinea pig plasma at 10 uM after 5 hrs by equilibrium dialysis based LC-MS/MS analysis. The format is ADME, cell-free, Cavia porcellus. The note with it: read-out: PPB (converted). The method, boiled down: as §4

Sequence of CYP3A4 (P08684 whole entry): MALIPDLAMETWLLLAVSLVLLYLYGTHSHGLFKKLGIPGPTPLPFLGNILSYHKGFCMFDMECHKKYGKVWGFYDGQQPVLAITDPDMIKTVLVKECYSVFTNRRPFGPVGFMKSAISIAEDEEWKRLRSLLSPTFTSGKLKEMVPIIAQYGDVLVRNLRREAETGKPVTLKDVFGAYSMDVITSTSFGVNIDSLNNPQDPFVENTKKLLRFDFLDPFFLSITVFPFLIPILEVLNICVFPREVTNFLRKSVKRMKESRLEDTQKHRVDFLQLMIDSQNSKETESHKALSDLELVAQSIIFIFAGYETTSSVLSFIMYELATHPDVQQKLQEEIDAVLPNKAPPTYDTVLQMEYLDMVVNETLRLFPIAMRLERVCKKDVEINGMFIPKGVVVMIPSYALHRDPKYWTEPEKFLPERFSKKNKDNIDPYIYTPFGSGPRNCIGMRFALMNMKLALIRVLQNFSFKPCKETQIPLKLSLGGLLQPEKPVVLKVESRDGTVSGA
Sequence of CYP2C9 (P11712 whole entry): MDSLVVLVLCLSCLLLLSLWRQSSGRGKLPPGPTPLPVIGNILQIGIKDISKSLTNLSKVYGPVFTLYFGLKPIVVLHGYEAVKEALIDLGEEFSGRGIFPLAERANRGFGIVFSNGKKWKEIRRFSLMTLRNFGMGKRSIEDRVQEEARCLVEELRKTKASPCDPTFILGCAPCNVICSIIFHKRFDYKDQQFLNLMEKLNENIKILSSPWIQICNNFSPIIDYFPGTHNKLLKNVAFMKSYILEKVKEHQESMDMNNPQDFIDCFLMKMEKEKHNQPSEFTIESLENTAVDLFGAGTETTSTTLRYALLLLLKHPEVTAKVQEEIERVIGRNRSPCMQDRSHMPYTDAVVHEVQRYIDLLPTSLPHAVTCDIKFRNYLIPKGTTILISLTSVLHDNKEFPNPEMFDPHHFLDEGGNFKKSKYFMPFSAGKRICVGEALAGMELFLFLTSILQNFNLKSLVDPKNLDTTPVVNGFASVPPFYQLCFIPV
Sequence of CYP2C19 (P33261 whole entry): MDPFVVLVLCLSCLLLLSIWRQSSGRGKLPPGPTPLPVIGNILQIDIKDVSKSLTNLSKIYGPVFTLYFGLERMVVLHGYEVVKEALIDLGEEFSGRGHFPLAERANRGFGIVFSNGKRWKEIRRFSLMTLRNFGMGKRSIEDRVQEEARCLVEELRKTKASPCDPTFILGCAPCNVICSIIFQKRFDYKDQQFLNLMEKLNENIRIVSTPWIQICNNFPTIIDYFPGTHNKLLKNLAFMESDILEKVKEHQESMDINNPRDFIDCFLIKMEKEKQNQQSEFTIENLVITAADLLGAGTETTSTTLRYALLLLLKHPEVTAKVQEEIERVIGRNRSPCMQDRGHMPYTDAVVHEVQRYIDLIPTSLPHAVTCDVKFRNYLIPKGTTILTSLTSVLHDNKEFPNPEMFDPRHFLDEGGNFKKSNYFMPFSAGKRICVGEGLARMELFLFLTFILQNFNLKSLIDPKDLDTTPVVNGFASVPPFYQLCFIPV
Sequence of CYP2D6 (P10635 whole entry): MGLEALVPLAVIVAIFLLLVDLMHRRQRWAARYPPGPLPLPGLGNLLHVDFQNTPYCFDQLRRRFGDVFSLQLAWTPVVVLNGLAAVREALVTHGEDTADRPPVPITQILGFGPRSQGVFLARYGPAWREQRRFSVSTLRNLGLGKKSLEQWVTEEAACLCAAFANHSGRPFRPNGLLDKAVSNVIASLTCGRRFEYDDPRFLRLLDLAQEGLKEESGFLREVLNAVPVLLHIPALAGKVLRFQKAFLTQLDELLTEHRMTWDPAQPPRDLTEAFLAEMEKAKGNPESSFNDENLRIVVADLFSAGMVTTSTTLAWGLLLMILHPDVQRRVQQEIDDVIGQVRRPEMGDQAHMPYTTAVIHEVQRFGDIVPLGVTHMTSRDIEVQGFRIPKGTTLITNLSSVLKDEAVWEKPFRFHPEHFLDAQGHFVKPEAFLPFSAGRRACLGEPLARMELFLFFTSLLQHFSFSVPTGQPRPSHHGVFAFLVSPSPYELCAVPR
Sequence of Cytochrome P450 2D6 (P10635 whole entry): as above
Sequence of hERG (KCNH2) (Q12809 whole entry): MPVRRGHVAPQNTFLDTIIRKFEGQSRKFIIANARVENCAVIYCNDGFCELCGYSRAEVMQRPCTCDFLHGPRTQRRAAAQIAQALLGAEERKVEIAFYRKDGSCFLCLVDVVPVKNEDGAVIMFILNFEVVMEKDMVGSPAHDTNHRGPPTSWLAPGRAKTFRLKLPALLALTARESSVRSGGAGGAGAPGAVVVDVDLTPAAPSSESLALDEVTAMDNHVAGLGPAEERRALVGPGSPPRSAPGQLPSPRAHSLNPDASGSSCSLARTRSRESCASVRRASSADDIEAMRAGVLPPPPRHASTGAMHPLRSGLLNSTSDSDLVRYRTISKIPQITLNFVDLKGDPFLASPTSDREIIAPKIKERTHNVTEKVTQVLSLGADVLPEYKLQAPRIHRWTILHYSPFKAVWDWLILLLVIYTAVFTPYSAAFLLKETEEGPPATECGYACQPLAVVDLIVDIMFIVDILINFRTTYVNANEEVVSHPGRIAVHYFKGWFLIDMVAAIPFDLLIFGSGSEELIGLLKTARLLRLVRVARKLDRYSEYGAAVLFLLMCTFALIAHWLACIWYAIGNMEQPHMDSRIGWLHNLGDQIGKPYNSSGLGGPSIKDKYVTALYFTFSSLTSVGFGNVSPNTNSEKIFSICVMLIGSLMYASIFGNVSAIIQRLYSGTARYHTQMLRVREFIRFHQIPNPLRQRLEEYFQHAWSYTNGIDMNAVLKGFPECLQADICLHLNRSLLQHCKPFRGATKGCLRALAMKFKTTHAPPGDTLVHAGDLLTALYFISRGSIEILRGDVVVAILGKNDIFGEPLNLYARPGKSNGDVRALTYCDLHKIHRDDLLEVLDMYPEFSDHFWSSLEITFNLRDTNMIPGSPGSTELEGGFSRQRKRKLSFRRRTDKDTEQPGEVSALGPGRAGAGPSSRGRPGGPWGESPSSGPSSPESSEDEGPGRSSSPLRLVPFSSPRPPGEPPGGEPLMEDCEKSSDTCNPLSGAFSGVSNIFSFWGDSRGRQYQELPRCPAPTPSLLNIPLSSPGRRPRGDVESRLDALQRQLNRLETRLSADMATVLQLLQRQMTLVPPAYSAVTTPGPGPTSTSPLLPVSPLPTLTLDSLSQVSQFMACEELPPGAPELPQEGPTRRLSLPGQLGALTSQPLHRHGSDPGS

Take `Cc1cc(C(F)(F)F)ccc1NC(=O)c1cc2nc(Nc3c(F)cccc3Cl)[nH]c2c2c1OC(C)(C)C2`: the figures for the remaining at 1 h, 1 µM in series [1], in series [2] and in series [6] were 91%, 82% and 72%, respectively. In addition, the figures for the IC50 at Prostaglandin E synthase [3], at Prostaglandin E synthase [4] and on Prostaglandin E synthase [5] were 6.1 nM, 6 nM and 270 nM, respectively. Also, the inhibition at 20 min, 10 µM on CYP1A2 is 26%; on CYP2D6, 16%; at CYP3A4, 20%; at CYP2C9, 1%. In addition, the inhibition at 40 min, 10 µM on CYP2C19 was found to be 38%. This compound registered an inhibition at 10 µM on hERG (KCNH2) of 16.2%. Besides, in series [7], the Papp worked out at 0.31 ×10⁻⁶ cm/s.

`CC1(C)Cc2c(c(C(=O)Nc3c(F)cccc3F)cc3nc(Nc4c(Cl)cccc4Cl)[nH]c23)O1`: the remaining at 1 h, 1 µM in series [2] turned out to be 72%; in series [6], 80%. In addition, the figures for the IC50 at Prostaglandin E synthase [3], at Prostaglandin E synthase [4] and on Prostaglandin E synthase [5] were 6.4 nM, 15 nM and 661 nM, respectively. Moreover, the inhibition at 20 min, 10 µM at CYP1A2 worked out at 14%; on CYP3A4 it was 24%; on CYP2C9, 35%. In addition, the “inhibition (INH)” value at Cytochrome P450 2D6 was “Not Active”. Moreover, the inhibition at 40 min, 10 µM on CYP2C19 is 41%.

As for `O=C(O)Cc1ccccc1Nc1c(Cl)cccc1Cl` [DICLOFENAC], the inhibition in vivo at 10 mg/kg with Cavia porcellus worked out at 85%.

In the case of `CC1(C)Cc2c(c(C(=O)Nc3ccccc3C(F)(F)F)cc3nc(Nc4c(F)cccc4Cl)[nH]c23)O1`, the remaining at 1 h, 1 µM in [2] stood at 93%; in series [6], 89%. The IC50 stood at 5.1 nM at Prostaglandin E synthase [3], 9.7 nM on Prostaglandin E synthase [4] and 536 nM at Prostaglandin E synthase [5]. Further, the inhibition at 20 min, 10 µM on CYP1A2 was determined as 17%; at CYP2D6, 4%; on CYP3A4 it was 11%; on CYP2C9, 29%. The inhibition at 40 min, 10 µM on CYP2C19 came out at 46%. Moreover, the fraction unbound at 5 h, 10 µM in series [8] and in [9] was < 0.005 in each case. For the same compound, in [7], the Papp was 0.12 ×10⁻⁶ cm/s.

In the case of `CC1(C)Cc2c(c(C(=O)Nc3ccccc3C(F)(F)F)cc3nc(Nc4c(Cl)cccc4Cl)[nH]c23)O1`, the half-inhibitory concentration (IC50) was found to be 4.9 nM on Prostaglandin E synthase [3], 5.2 nM on Prostaglandin E synthase [4] and 506 nM at Prostaglandin E synthase [5]. Besides, the remaining at 1 h, 1 µM in [6] was found to be 86%. Moreover, the inhibition at 20 min, 10 µM at CYP1A2 amounted to 18%; at CYP3A4, 17%; at CYP2C9 it was 16%. The “inhibition (INH)” value on Cytochrome P450 2D6 is given as “Not Active”. Further, the inhibition at 40 min, 10 µM at CYP2C19 was found to be 30%.
